Here are results for twelve compounds from ChEMBL document CHEMBL1781942, “Microwave-assisted synthesis, crystal structure of pyrazolo[1,5-a]pyrazin-4(5H)-ones and their selective effects on lung cancer cells” (Eur J Med Chem, 2011).

Structures are written as SMILES. Activity calls are given as the source filed them. The rule behind the calls is not given here.

The test system of data set [1] is A549. Nature of the data set: Growth inhibition of human A549 cells assessed as cell viability at 8 to 64 uM after 48 hrs by SRB assay. It counts as functional, cell-based. A digest of the protocol: (§1)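 A549 cells (p53 wild-type) in RPMI 1640 with 10% bovine calf serum, seeded at 6250/cm2 in 96-well plates. Exposed 48 h to 8, 16, 32 or 64 µM. SRB read-out gave survival percentage against 0.1% DMSO-treated cells. Means ± SE from three independent experiments.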

For data set [2], the system named is A549. Put plainly: Growth inhibition of human A549 cells assessed as cell viability after 48 hrs by SRB assay. It counts as functional, cell-based. A digest of the protocol:
as §1
In general terms: In SRB staining, fixed cells bind dye roughly in proportion to their protein.

Data set [3] deals with NCI-H322. Nature of the data set: Growth inhibition of human NCI-H322 cells assessed as cell viability after 48 hrs by SRB assay. Type of data set: functional, cell-based. A digest of the protocol: (§2)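 H1299 (p53-null) or H322 (p53-mutant) cells in RPMI 1640 with 10% bovine calf serum, seeded at 6250/cm2. Treated 48 h at 16, 32 or 64 µM. SRB assay, survival relative to 0.1% DMSO solvent control. Means ± SE, three independent experiments.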

For data set [4], the system named is NCI-H1299. Nature of the data set: Growth inhibition of human H1299 cells assessed as cell viability after 48 hrs by SRB assay. It counts as functional, cell-based. A digest of the protocol: as §2
Data set [5] in a line: Cytotoxicity against human embryonic lung cells assessed as growth inhibition at 32 to 64 uM after 48 hrs by SRB assay. Type of data set: cell-based. A digest of the protocol:
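Human embryo lung cells grown in RPMI 1640 with 10% bovine calf serum, seeded at 6250/cm2, treated 48 h at 32 or 64 µM. Controls were 0.1% DMSO vehicle and 5-FU as positive control. Viability by SRB, relative to DMSO-treated cells. Means ± SE, three independent experiments.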

Data set [6] has as its system A549. Nature of the data set: Induction of apoptosis in human A549 cells expressing p53 assessed as chromatin condensation at 16 to 64 uM after 48 hrs by Hoechst 33258 staining-based fluorescence microscopy. Type of data set: functional, cell-based. A digest of the protocol: (§3)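 Live A549 cells treated 48 h at 16, 32 or 64 µM, or with 0.1% DMSO. Stained in medium with 10 µg/mL Hoechst 33258 for 10 min at 37 °C, washed with PBS. Fluorescence microscopy (200×) scored intense local nuclear staining as apoptotic. At least 500 cells counted; triplicate.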

Data set [7] has as its system NCI-H322. Put plainly: Induction of apoptosis in human NCI-H322 cells expressing P53 mutant assessed as chromatin condensation at 32 to 64 uM after 48 hrs by Hoechst 33258 staining-based fluorescence microscopy. Type of data set: functional, cell-based. A digest of the protocol:
(§4)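 H322 or H1299 cells treated 48 h at 32 or 64 µM versus 0.1% DMSO. Fixed in 4% formaldehyde in PBS for 10 min, then stained with 2 µg/mL Hoechst 33258, 30 min, 37 °C, and washed with PBS. Condensed, intensely stained nuclei counted as apoptotic under fluorescence microscopy. At least 500 cells counted; triplicate.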

In data set [8] the test system is NCI-H1299. Put plainly: Induction of apoptosis in human p53-null H1299 cells assessed as chromatin condensation at 32 to 64 uM after 48 hrs by Hoechst 33258 staining-based fluorescence microscopy. Type of data set: functional, cell-based. A digest of the protocol: as §4
In data set [9] the test system is A549. Nature of the data set: Cell cycle arrest in human A549 cells assessed as accumulation at G1 phase at 64 uM after 48 hrs by propidium iodide staining-based flow cytometry relative to control. It counts as functional. For orientation: Flow cytometry measures light scatter and fluorescence of single cells or particles in a stream.
The test system of data set [10] is A549. Nature of the data set: Induction of necrosis in human A549 cells assessed as LDH release at 64 uM after 48 hrs. It counts as functional, cell-based. A digest of the protocol: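 A549 cells exposed 48 h to 64 µM or 0.1% DMSO control. Culture medium collected and lactate dehydrogenase measured with a commercial kit, absorbance at 440 nm. Mean ± SE, n = 3.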

Data set [11] deals with A549. Nature of the data set: Induction of apoptosis in human A549 cells expressing p53 assessed as DNA fragmentation at 16 to 64 uM after 48 hrs by Hoechst 33258 staining-based fluorescence microscopy. It counts as functional, cell-based. A digest of the protocol:
as §3

In data set [12] the test system is A549. Nature of the data set: Cell cycle arrest in human A549 cells assessed as accumulation at G2 phase at 64 uM after 48 hrs by propidium iodide staining-based flow cytometry (reference value: 11.52 %). Type of data set: functional.
For data set [13], the system named is A549. Put plainly: Cell cycle arrest in human A549 cells assessed as accumulation at S phase at 64 uM after 48 hrs by propidium iodide staining-based flow cytometry (reference value: 30.36 %). It counts as functional.
In data set [14] the test system is A549. Put plainly: Cell cycle arrest in human A549 cells assessed as accumulation at […] phase at 64 uM after 48 hrs by propidium iodide staining-based flow cytometry (reference value: 1.94 %). Type of data set: functional.
For data set [15], the system named is NCI-H322. Nature of the data set: Induction of apoptosis in human NCI-H322 cells expressing P53 mutant assessed as DNA fragmentation at 32 to 64 uM after 48 hrs by Hoechst 33258 staining-based fluorescence microscopy. It counts as functional, cell-based. A digest of the protocol: as §4
In data set [16] the test system is NCI-H1299. Nature of the data set: Induction of apoptosis in human p53-null H1299 cells assessed as DNA fragmentation at 32 to 64 uM after 48 hrs by Hoechst 33258 staining-based fluorescence microscopy. Type of data set: functional, cell-based. A digest of the protocol:
as §4

For the compound `O=C1c2cc(-c3ccccc3)nn2CCN1CCOCCO`, in the data set on A549 [1], the “growth inhibition (GI)” value was “inactive”.
`COc1ccc(-c2cc3n(n2)CCN(CCO)C3=O)cc1`: in the data set on A549 [1], the “growth inhibition (GI)” value is “inactive”.
The same measure, in the same setting: next, `O=C1c2cc(-c3ccccc3)nn2CCN1CCO`: “inactive”; `COc1ccc(-c2cc3n(n2)CCN(CCOCCO)C3=O)cc1`: “inactive”.
Regarding `O=C1c2cc(-c3ccc(Cl)cc3)nn2CCN1CCOCCO`, the “growth inhibition (GI)” value in the data set on A549 [2], in the data set on NCI-H322 [3] and with NCI-H1299 [4] was “Dose-dependent effect” each time. Also, the Activity entry in data set [5] is reported as “Non-toxic”; with A549 [9], 13%; in the data set with A549 [12] it was 7.86%; in the data set with A549 [13], 20.98%; in the data set on A549 [14], 1.93%. Also, the outcome in the data set with A549 [6], in the data set on A549 [10] and with A549 [11] was inactive. Besides, the result in the data set on NCI-H322 [7], with NCI-H1299 [8], in the data set with NCI-H322 [15] and in the data set with NCI-H1299 [16] was Active.
As to `O=C1c2cc(-c3ccc(Cl)cc3)nn2CCN1CCO`, the “growth inhibition (GI)” value with A549 [2], in the data set with NCI-H322 [3] and in the data set with NCI-H1299 [4] was “Dose-dependent effect” in each case. Besides, the Activity entry in [5] is listed as “Non-toxic”; in the data set on A549 [9], 18%; with A549 [12] it was 5.37%; in the data set with A549 [13], 18.02%; in the data set on A549 [14], 1.95%. Besides, the outcome in the data set on A549 [6], in the data set with A549 [10] and with A549 [11] was inactive. The result in the data set with NCI-H322 [7], with NCI-H1299 [8], in the data set with NCI-H322 [15] and with NCI-H1299 [16] was Active.
With `O=C1c2cc(-c3ccccc3)nn2CCN1CCN1CCOCC1`, the “growth inhibition (GI)” value in the data set on A549 [1] was “inactive”.
As for `O=C1c2cc(-c3ccccc3)nn2CCN1CCCO`, in the data set with A549 [1], the “growth inhibition (GI)” value was “inactive”.
As to `COc1ccc(-c2cc3n(n2)CCN(CCCO)C3=O)cc1`, the “growth inhibition (GI)” value in the data set on A549 [1] is “inactive”.
Consider `COc1ccc(-c2cc3n(n2)CCN(CCN2CCOCC2)C3=O)cc1`, for which, in the data set on A549 [1], the “growth inhibition (GI)” value is “inactive”.
`O=C1c2cc(-c3ccc(Cl)cc3)nn2CCN1CCCO`: the “growth inhibition (GI)” value in the data set on A549 [2], with NCI-H322 [3] and with NCI-H1299 [4] was “Dose-dependent effect” in each case. Besides, the Activity entry is on record as “Non-toxic” in data set [5]; 32% in the data set on A549 [9]; 5.54% with A549 [12]; 3.83% in the data set with A549 [13]; 1.92% in the data set with A549 [14]. Besides, the outcome in the data set on A549 [6], with A549 [10] and in the data set with A549 [11] was inactive. Further, the result in the data set with NCI-H322 [7], with NCI-H1299 [8], in the data set with NCI-H322 [15] and in the data set on NCI-H1299 [16] was Active.
In the case of `O=C1c2cc(-c3ccc(Cl)cc3)nn2CCN1CCN1CCOCC1`, the “growth inhibition (GI)” value in the data set on A549 [2], in the data set with NCI-H322 [3] and with NCI-H1299 [4] was “Dose-dependent effect” in each case. For the same compound, the Activity result is given as “Non-toxic” in data set [5]; 27% in the data set with A549 [9]; 6.83% in the data set with A549 [12]; 7.6% in the data set with A549 [13]; 1.94% in the data set on A549 [14]. Moreover, the result with A549 [6], in the data set on A549 [10] and with A549 [11] was inactive. For the same compound, the outcome in the data set with NCI-H322 [7], in the data set with NCI-H1299 [8], in the data set with NCI-H322 [15] and in the data set on NCI-H1299 [16] was Active.
